Results reported in paper PMC3201796 (Cell host & microbe, 2011).
In brackets after ≈: the same amount, converted by molar mass. Counter-ions that a name gives are not always drawn. Like-named read-outs stand apart in the source and are kept apart here.

Key:
Cytostatic activity [1] = format: cell-based; settings: human, HEL cells, non-infected
Cytostatic activity [2] = format: cell-based; settings: human, PHKs, non-infected
HEL cells = assay: Cytotoxicity by cell morphology; format: cell-based, human; settings: HEL, non-infected, cell morphology
How it was run: (§1)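 Run in non-infected cultures in parallel with the antiviral assay. Cells exposed to test compound and examined microscopically at day 3. MCC is the lowest concentration giving a detectable change in cell morphology.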

PHKs = assay: Cytotoxicity by cell morphology; format: cell-based, human; settings: non-infected
How it was run: as §1

HIV-1 = settings: lymphoid and cervico-vaginal tissues; ref Lisco et al., 2008; cited from earlier work
HSV-2G, HSV-2MS = assay: Human tonsillar tissue ex vivo infected with HSV-2; format: cell-based; settings: data not shown
HIV-1 RT = HIV-1 RT (Human immunodeficiency virus type 1 group M subtype B, UniProt P03366); assay: HIV-1 reverse transcriptase assay; format: biochemical; settings: competing dATP (3.2 μM); activated calf thymus DNA
How it was run: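 Reaction mix: Tris-HCl pH 7.5, DTT, MgCl2, BSA, activated calf thymus DNA, unlabelled dCTP, dTTP and dGTP, and [3H]dATP (3.2 µM) with diphosphate test compound at various concentrations. Started with recombinant HIV-1 RT and run 30 min at 37 °C. Stopped with ice-cold 5% TCA/pyrophosphate; acid-insoluble DNA caught on glass-fibre filters and counted by liquid scintillation.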

HSV-1 DNA polymerase = HSV-1 DNA polymerase (Human herpesvirus 1, UniProt P04293); assay: HSV-1 DNA polymerase assay; format: biochemical
HSV-1 DNA polymerase, sequence (P04293 whole entry): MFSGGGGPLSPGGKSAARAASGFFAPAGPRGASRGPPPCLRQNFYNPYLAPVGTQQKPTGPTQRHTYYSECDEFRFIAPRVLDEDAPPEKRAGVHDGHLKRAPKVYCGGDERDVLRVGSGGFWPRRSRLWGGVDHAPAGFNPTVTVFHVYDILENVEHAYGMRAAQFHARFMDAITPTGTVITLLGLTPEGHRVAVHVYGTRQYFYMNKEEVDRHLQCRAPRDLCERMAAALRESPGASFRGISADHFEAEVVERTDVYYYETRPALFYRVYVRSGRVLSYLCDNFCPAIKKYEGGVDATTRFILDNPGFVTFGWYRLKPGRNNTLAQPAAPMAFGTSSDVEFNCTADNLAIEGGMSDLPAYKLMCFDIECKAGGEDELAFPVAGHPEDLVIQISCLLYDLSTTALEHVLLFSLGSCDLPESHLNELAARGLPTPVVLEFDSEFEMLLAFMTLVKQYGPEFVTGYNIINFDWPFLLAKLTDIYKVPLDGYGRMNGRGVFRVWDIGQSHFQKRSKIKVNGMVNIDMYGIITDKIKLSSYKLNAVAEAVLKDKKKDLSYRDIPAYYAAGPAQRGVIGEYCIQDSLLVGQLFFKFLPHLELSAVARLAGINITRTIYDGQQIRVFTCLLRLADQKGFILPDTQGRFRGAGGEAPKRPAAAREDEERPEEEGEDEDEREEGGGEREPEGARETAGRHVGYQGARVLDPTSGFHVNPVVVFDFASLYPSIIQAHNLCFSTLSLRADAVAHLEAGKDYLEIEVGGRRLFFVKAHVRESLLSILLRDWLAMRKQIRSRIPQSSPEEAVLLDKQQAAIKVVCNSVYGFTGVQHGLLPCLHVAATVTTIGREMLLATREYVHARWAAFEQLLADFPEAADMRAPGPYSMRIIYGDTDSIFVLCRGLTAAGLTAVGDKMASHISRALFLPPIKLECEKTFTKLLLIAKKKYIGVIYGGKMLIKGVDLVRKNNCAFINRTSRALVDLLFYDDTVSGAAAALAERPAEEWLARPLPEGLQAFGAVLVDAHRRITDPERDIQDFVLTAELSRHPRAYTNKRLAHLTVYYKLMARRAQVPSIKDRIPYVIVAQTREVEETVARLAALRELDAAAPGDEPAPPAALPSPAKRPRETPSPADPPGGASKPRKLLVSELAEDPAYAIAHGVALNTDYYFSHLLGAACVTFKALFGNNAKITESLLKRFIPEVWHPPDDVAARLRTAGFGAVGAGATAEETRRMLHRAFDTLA
How it was run: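 Recombinant HSV-1 DNA polymerase; 40 µl reactions with a Tris.HCl pH 7.5/DTT/MgCl₂ premix, BSA and activated calf thymus DNA. One radiolabelled dNTP was the competing substrate: [³H]dATP (3.2 µM), [³H]dGTP (2.8 µM), [³H]dTTP (1 µM) or [³H]dCTP (2.5 µM); unlabelled others present. Tenofovir-diphosphate added from 200, 20, 2, 0.2 µM solutions. 60 min at 37°C; stopped with ice-cold TCA/pyrophosphate; acid-insoluble DNA collected on glass-fibre filters.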

HSV-2 [3] = settings: daily oral, co-formulation with FTC; ref Lama et al., 18th CROI 2011, # 1002; cited from earlier work
HSV-2 [4] = format: cell-based; settings: M/M
HSV-2 [5] = format: cell-based; settings: day 6, M/M
HSV-2 [6] = assay: HSV-2 cytopathicity in primary monocyte/macrophage cultures; format: cell-based; settings: for Cytopathicity (CPE) (%): day 6, M/M
HSV-1 = assay: HSV-1-infected athymic nude mice; format: in vivo; settings: 1% gel, topical
How it was run: (§2)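 Female NMRI athymic nude or hairless mice (~20 g, ~4 weeks; groups of five) scarified over ~1 cm² lumbosacral area with HSV-1 KOS (5×10^3 PFU) or HSV-2 G (5×10^2). Test compound 1% in 100% DMSO or CAPRISA 004-type gel, topical twice daily for 5 days from 1-2 h post-infection; same vehicle without drug as placebo. Lesions and mortality recorded over one month; Kaplan-Meier survival, log-rank test.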

HSV-2 [7] = assay: HSV-2-infected athymic nude mice; format: in vivo; settings: 1% gel, topical
How it was run: as §2

## Nc1nc2c(ncn2COCCO)c(=O)[nH]1 [Acyclovir, 9-(2-hydroxyethoxy-methyl)guanine]
Cytostatic activity [1]
  CC50 at 3 days: 166 ± 17 µg/mL (≈ 737 µM)
Cytostatic activity [2]
  CC50 at 3 days: 132 µg/mL (≈ 586 µM)
HEL cells
  Cell toxicity MCC (minimum cytotoxic concentration): >100 µg/mL
PHKs
  Cell toxicity MCC (minimum cytotoxic concentration): >50 µg/mL
HIV-1
  inhibition of HIV-1 in herpesvirus-coinfected tissues: efficiently inhibits HIV-1

## Nc1ccn(C[C@@H](CO)OCP(=O)(O)O)c(=O)n1 [Cidofovir, (S)-1-(3-hydroxy-2-phosphonylmethoxypropyl)cytosine]
Cytostatic activity [1]
  CC50 at 3 days: 82 ± 57 µg/mL (≈ 294 µM)
Cytostatic activity [2]
  CC50 at 3 days: 34 ± 20 µg/mL (≈ 122 µM)
HEL cells
  Cell toxicity MCC (minimum cytotoxic concentration): >100 µg/mL
PHKs
  Cell toxicity MCC (minimum cytotoxic concentration): >50 µg/mL

## Nc1ccn([C@@H]2CS[C@H](CO)O2)c(=O)n1 [lamivudine]
HSV-2G, HSV-2MS
  effect on HSV-2G replication: no effect

## CC(Cn1cnc2c(N)ncnc21)OCP(=O)(O)OP(=O)(O)OP(=O)(O)O (stereo in doubt) [Tenofovir-diphosphate, Tenofovir diphosphate]
HIV-1 RT
  IC50 HIV-1 RT: 1.3 µg/mL
HSV-1 DNA polymerase; competing dATP (3.2 μM)
  IC50 herpesvirus DNA polymerase: 0.38 ± 0.03 µg/mL
HSV-1 DNA polymerase; competing dCTP (2.5 μM)
  IC50 herpesvirus DNA polymerase: 25 ± 1.8 µg/mL
HSV-1 DNA polymerase; competing dGTP (2.8 μM)
  IC50 herpesvirus DNA polymerase: 7.1 ± 5 µg/mL
HSV-1 DNA polymerase; competing dTTP (1 μM)
  IC50 herpesvirus DNA polymerase: 8.5 ± 3.8 µg/mL

## CC(C)OC(=O)OCOP(=O)(CO[C@H](C)Cn1cnc2c(N)ncnc21)OCOC(=O)OC(C)C [tenofovir DF, tenofovir disoproxil fumarate]
HSV-2 [3]
  effect on HSV-2 acquisition: did not reduce HSV-2 acquisition

## Nc1ncnc2c1ncn2CCOCP(=O)(O)O [Adefovir, 9-[2-(phosphonylmethoxyethyl)adenine]]
Cytostatic activity [1]
  CC50 at 3 days: 100 ± 57 µg/mL (≈ 366 µM)
Cytostatic activity [2]
  CC50 at 3 days: 17 ± 6 µg/mL (≈ 62.2 µM)
HEL cells
  Cell toxicity MCC (minimum cytotoxic concentration): >100 µg/mL
PHKs
  Cell toxicity MCC (minimum cytotoxic concentration): >50 µg/mL
HSV-2 [4]; 0.04 μg/ml, day 6
  Virus production (TCID50/ml): 1×10^5 TCID50/ml
HSV-2 [4]; 0.2 μg/ml, day 6
  Virus production (TCID50/ml): 6×10^4 TCID50/ml
HSV-2 [4]; 1 μg/ml, day 6
  Virus production (TCID50/ml): 8×10^2 TCID50/ml
HSV-2 [4]; 5 μg/ml, day 6
  Virus production (TCID50/ml): No virus
HSV-2 [4]; 20 μg/ml, day 6
  Virus production (TCID50/ml): No virus
HSV-2 [4]; 100 μg/ml, day 6
  Virus production (TCID50/ml): No virus
HSV-2 [4]; 500 μg/ml, day 6 post infection
  Virus production (TCID50/ml): No virus
HSV-2 [5]; 0.2 μg/ml
  Virus production (PFU/ml): 9.9×10^3 PFU/ml
HSV-2 [5]; 1 μg/ml
  Virus production (PFU/ml): 2.5×10^2 PFU/ml
HSV-2 [5]; 5 μg/ml
  Virus production (PFU/ml): No virus
HSV-2 [5]; 20 μg/ml
  Virus production (PFU/ml): No virus
HSV-2 [5]; 100 μg/ml
  Virus production (PFU/ml): No virus
HSV-2 [5]; 500 μg/ml
  Virus production (PFU/ml): No virus
HSV-2 [6]; 0.2 μg/ml
  Cytopathicity (CPE) (%): 5%
HSV-2 [6]; 1 μg/ml
  Cytopathicity (CPE) (%): None
HSV-2 [6]; 5 μg/ml
  CPE suppression in M/M: full CPE suppression
  Cytopathicity (CPE) (%): None
HSV-2 [6]; 20 μg/ml
  Cytopathicity (CPE) (%): None
HSV-2 [6]; 100 μg/ml
  Cytopathicity (CPE) (%): None
HSV-2 [6]; 500 μg/ml
  Cytopathicity (CPE) (%): None
HSV-1
  performance in 1% gel-treated mice, HSV-1 vs HSV-2: performed markedly better against HSV-1 than HSV-2
HSV-2 [7]
  performance in 1% gel-treated mice compared with tenofovir: virtually not superior to tenofovir against HSV-2
